According to ChEMBL document CHEMBL1142953, “Calcitonin gene-related peptide analogues with aza and indolizidinone amino acid residues reveal conformational requirements for antagonist activity at the human calcitonin gene-related peptide 1 receptor” (J Med Chem, 2007):
Calls of active or inactive are those of the source. The calls are words filed in the database; no cut-off is given here. Where a SMILES comes first, the peptide text is derived from it.

Columns and labels:
Assay type in all cases: functional, cell-based
[1] = target: Calcitonin gene-related peptide type 1 receptor (Homo sapiens) (UniProt Q16602); test: Partial agonist activity at human CGRP1 expressed in HEK293 cells assessed by measuring cAMP production upto 1 uM
Chain of Calcitonin gene-related peptide type 1 receptor (Homo sapiens) (Q16602 whole entry): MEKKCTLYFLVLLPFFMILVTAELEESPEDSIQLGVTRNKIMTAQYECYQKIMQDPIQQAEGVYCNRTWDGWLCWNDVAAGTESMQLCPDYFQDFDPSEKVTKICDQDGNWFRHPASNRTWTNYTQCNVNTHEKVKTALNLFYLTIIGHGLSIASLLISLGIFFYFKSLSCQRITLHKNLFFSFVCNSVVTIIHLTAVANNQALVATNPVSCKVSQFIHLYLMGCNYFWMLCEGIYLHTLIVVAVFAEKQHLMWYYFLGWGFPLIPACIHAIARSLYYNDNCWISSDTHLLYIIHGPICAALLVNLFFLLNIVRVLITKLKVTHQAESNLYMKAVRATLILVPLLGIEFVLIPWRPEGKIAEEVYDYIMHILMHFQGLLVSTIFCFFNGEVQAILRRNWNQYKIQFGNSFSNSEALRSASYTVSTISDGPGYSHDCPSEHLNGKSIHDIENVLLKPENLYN
Method in brief: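 HEK293 cells stably expressing CRLR were exposed to CGRP27-37 analogues up to 1 µM without α-CGRP. cAMP production was measured with a fluorescence-based kit as the read-out.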

[2] = target: Calcitonin gene-related peptide type 1 receptor (Homo sapiens, UniProt O60894+Q16602); test: (§1) Antagonist activity against human CGRP1 expressed in HEK293 cells assessed as inhibition of human alpha-CGRP-promoted cAMP production
Chain of Calcitonin gene-related peptide type 1 receptor (Q16602 whole entry, one chain of several): as the sequence (Q16602 whole entry) above
Method in brief: (§2)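 HEK293 cells stably expressing CRLR, seeded at 5000 cells/well. Cells preincubated with peptide analogues for 15 min at 37 °C, then stimulated with 0.5 nM α-CGRP for 15 min at 37 °C. cAMP measured with a fluorescence-based kit. Peptides tested up to 100 µM. At least three independent experiments in triplicate, analysed by nonlinear curve fitting; mean ± SEM.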

[3] = target: Calcitonin gene-related peptide type 1 receptor (Homo sapiens) (UniProt Q16602); test: as §1; design: concentration or dose not given beside the values; conditions: concentration not given here; method in brief: as §2

Activity [1]: inactive
IC50 [2]: 0.38 µM
inhibition [3]: 59%
SMILES: CC(C)[C@H](NC(=O)N(CC(=O)O)NC(=O)[C@@H](NC(=O)[C@@H]1CCCN1C(=O)[C@@H](NC(=O)[C@@H](N)Cc1ccccc1)C(C)C)[C@@H](C)O)C(=O)NCC(=O)N1CCC[C@H]1C(=O)N[C@@H](Cc1ccccc1)C(=O)N[C@@H](C)C(=O)N[C@@H](Cc1ccccc1)C(N)=O (HELM PEPTIDE1{F.V.P.T.[O=C(O)CN(N[*:1])C(=O)[*:2]].V.G.P.F.A.F.[am]}$$$$V2.0)
